Test results taken from ChEMBL document CHEMBL5678806, “NMS-P937, an orally available, specific small-molecule polo-like kinase 1 inhibitor with antitumor activity in solid and hematologic malignancies” (Mol Cancer Ther, 2012).
pIC50: −log10 of the molar value.

How the values were obtained:
[1] = biological target: Tyrosine-protein kinase JAK3 (Homo sapiens, UniProt P52333); assay: Inhibition of JAK3 (unknown origin) in presence of [gamma-33P]ATP
[2] = Inhibition of PDGFR (unknown origin) in presence of [gamma-33P]ATP; parameters: species or system Homo sapiens
[3] = biological target: Proto-oncogene tyrosine-protein kinase ROS (Homo sapiens, UniProt P08922); assay: Inhibition of ROS (unknown origin) in presence of [gamma-33P]ATP
[4] = biological target: Serine/threonine-protein kinase PLK3 (Homo sapiens) (UniProt Q9H4B4); assay: Inhibition of PLK3 (unknown origin) at 10 micromol/L in presence of [gamma-33P]ATP relative to control; conditions: dose 10.0 µmol/L
[5] = biological target: CDK6/cyclin D3 (Homo sapiens) (UniProt P30281+Q00534); assay: Inhibition of N-terminal His6-tagged full-length human CDK6/N-terminal GST-tagged full-length human cyclinD3 expressed in Sf21 cells assessed as residual activity at 0.1 uM relative to control
[6] = biological target: Casein kinase I isoform gamma-3 (Homo sapiens) (UniProt Q9Y6M4); assay: Inhibition of N-terminal 6His-tagged recombinant human CK1gamma3 (1 to 330 residues) expressed in baculovirus infected Sf21 cells assessed as residual activity at 0.1 uM relative to control
[7] = biological target: T1, Tyrosine-protein kinase Lyn (Homo sapiens, UniProt P07948); assay: Inhibition of N-terminal his6-tagged recombinant full-length human Lyn expressed in Sf21 cells assessed as residual activity at 0.1 uM relative to control
[8] = biological target: Serine/threonine-protein kinase Nek11 (Homo sapiens) (UniProt Q8NG66); assay: Inhibition of 6His-tagged recombinant human full-length NEK11 expressed in baculovirus infected Sf21 cells assessed as residual activity at 0.1 uM relative to control
[9] = biological target: cAMP-dependent protein kinase catalytic subunit PRKX (Homo sapiens) (UniProt P51817); assay: Inhibition of N-terminal 6His-tagged recombinant full-length human PrKX expressed in baculovirus infected Sf21 cells assessed as residual activity at 0.1 uM relative to control
[10] = biological target: Tyrosine-protein kinase SYK (Homo sapiens, UniProt P43405); assay: Inhibition of N-terminal His6-tagged recombinant full-length human Syk expressed in baculovirus infected Sf21 cells assessed as residual activity at 0.1 uM relative to control
[11] = biological target: Tyrosine-protein kinase HCK (Homo sapiens) (UniProt P08631); assay: Inhibition of N-terminal 6His-tagged recombinant human Hck (230 to 497 residues) expressed in baculovirus infected Sf21 cells assessed as residual activity at 1 uM relative to control
[12] = biological target: T1, Tyrosine-protein kinase Lyn; assay: Inhibition of N-terminal his6-tagged recombinant full-length human Lyn expressed in Sf21 cells assessed as residual activity at 1 uM relative to control
[13] = biological target: Serine/threonine-protein kinase PAK 3 (Homo sapiens) (UniProt O75914); assay: Inhibition of C-terminal 6His-tagged recombinant human full-length PAK3 expressed in baculovirus infected Sf21 cells assessed as residual activity at 1 uM relative to control
SAOS-2 = assay: Antiproliferative activity against human SAOS-2 cells assessed as inhibition of cell growth incubated for 72 hrs by cell-titer glo assay; assay type: functional, cell-based; conditions: SAOS-2, 72 h
Summary of the method: (§1)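 Cells from ATCC or ECACC, kept in supplier-recommended medium with 1% penicillin-streptomycin at 37°C, 5% CO₂. Seeded at 10,000–30,000/cm² (adherent) or 100,000/mL (nonadherent) in medium with 10% fetal calf serum. Dosed after 24 h in duplicate with serial dilutions. Viable cells read by CellTiter-Glo 72 h later. IC50 from sigmoidal fit. At least two independent experiments.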

U2OS [14] = assay: Antiproliferative activity against human U2OS cells assessed as inhibition of cell growth incubated for 72 hrs by cell-titer glo assay; assay type: functional, cell-based
U-87 MG = assay: Antiproliferative activity against human U-87 MG cells assessed as inhibition of cell growth incubated for 72 hrs by cell-titer glo assay; assay type: functional, cell-based, U-87MG ATCC
MDA-MB-436 = assay: Antiproliferative activity against human MDA-MB-436 cells assessed as inhibition of cell growth incubated for 72 hrs by cell-titer glo assay; assay type: functional, cell-based; conditions: MDA-MB-436, 72 h
Summary of the method: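 Cells seeded at 10,000–30,000/cm² (adherent) or 100,000/mL (nonadherent) in medium with 10% fetal calf serum; after 24 h, treated in duplicate with serial dilutions for 72 h. Viable cell number read by CellTiter-Glo luminescence; IC50 from sigmoidal fit; at least two independent experiments.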

NCI-H526 = assay: Antiproliferative activity against human NCI-H526 cells assessed as inhibition of cell growth incubated for 72 hrs by cell-titer glo assay; assay type: functional, cell-based; conditions: NCI-H526, 72 h; summary of the method: as §1
A2780 = assay: Antiproliferative activity against human A2780 cells assessed as inhibition of cell growth incubated for 72 hrs by cell-titer glo assay; assay type: functional, cell-based; conditions: A2780, 72 h
Summary of the method: (§2)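 Cells seeded 10,000–30,000/cm² (adherent) or 100,000/mL (suspension) in medium with 10% fetal calf serum; after 24 h treated in duplicate with serial dilutions for 72 h. Viable cells read by CellTiter-Glo luminescence; IC50 from sigmoidal fit; at least two independent experiments.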

[15] = Antiproliferative activity against human A2780cis cells assessed as inhibition of cell growth incubated for 72 hrs by cell-titer glo assay; assay type: functional, cell-based; summary of the method: as §2
PC-3 = assay: Antiproliferative activity against human PC-3 cells assessed as inhibition of cell growth incubated for 72 hrs by cell-titer glo assay; assay type: functional, cell-based; conditions: PC-3, 72 h; summary of the method: as §1
PANC-1 = assay: Antiproliferative activity against human PANC-1 cells assessed as inhibition of cell growth incubated for 72 hrs by cell-titer glo assay; assay type: functional, cell-based; conditions: PANC-1, 72 h; summary of the method: as §1
[16] = Antiproliferative activity against human PL-21 cells assessed as inhibition of cell growth incubated for 72 hrs by cell-titer glo assay; assay type: functional, cell-based; conditions: PL-21, 72 h; summary of the method: as §1
UACC-62 = assay: Antiproliferative activity against human UACC-62 cells assessed as inhibition of cell growth incubated for 72 hrs by cell-titer glo assay; assay type: functional, cell-based; conditions: UACC-62, 72 h
RO82-W-1 = assay: Antiproliferative activity against human RO82-W-1 cells assessed as inhibition of cell growth incubated for 72 hrs by cell-titer glo assay; assay type: functional, cell-based; conditions: RO82-W-1, 72 h; summary of the method: as §1
SUD4 = assay: Antiproliferative activity against human SU-DHL-4 cells assessed as inhibition of cell growth incubated for 72 hrs by cell-titer glo assay; assay type: functional, cell-based; conditions: SU-DHL-4, 72 h
[17] = Volume of distribution at steady state in nu/nu mouse at 10 mg/kg, iv by LC-MS analysis; assay type: ADME, organism-based; conditions: in vivo, read-out: Vdss
[18] = Volume of distribution at steady state in male cynomolgus monkey at 5 mg/kg, iv by LC-MS analysis; assay type: ADME, organism-based, Macaca fascicularis; conditions: in vivo, read-out: Vdss
[19] = AUC in nu/nu mouse at 10 mg/kg, iv by LC-MS analysis; assay type: ADME, organism-based; conditions: in vivo
[20] = Tmax in Sprague-Dawley rat at 10 mg/kg, po by LC-MS analysis; assay type: ADME, organism-based; conditions: in vivo
U2OS [21] = assay: Effect on cell morphology in human U2OS cells assessed as increased number of rounded cells at 1 uM by time lapse microscopy analysis; assay type: functional, cell-based; conditions: time lower […], time upper 48.0 hrs, TDE = time-dependent effect

T1 sequence (P07948 2-512 limits assumed): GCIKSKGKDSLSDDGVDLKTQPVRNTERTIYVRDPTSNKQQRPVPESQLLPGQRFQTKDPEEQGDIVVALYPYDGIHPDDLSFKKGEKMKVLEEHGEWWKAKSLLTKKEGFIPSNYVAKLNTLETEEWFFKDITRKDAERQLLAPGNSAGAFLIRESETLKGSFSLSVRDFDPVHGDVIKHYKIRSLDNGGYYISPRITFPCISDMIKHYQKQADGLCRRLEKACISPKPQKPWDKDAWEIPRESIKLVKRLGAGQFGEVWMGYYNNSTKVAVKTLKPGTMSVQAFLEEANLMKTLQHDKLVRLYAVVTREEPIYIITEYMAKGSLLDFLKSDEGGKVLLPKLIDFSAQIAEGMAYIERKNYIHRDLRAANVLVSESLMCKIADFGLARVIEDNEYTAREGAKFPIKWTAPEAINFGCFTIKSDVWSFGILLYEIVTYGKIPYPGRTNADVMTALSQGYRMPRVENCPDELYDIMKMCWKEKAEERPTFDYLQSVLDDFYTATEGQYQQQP
Serine/threonine-protein kinase Nek11 (Homo sapiens), sequence (Q8NG66 whole entry): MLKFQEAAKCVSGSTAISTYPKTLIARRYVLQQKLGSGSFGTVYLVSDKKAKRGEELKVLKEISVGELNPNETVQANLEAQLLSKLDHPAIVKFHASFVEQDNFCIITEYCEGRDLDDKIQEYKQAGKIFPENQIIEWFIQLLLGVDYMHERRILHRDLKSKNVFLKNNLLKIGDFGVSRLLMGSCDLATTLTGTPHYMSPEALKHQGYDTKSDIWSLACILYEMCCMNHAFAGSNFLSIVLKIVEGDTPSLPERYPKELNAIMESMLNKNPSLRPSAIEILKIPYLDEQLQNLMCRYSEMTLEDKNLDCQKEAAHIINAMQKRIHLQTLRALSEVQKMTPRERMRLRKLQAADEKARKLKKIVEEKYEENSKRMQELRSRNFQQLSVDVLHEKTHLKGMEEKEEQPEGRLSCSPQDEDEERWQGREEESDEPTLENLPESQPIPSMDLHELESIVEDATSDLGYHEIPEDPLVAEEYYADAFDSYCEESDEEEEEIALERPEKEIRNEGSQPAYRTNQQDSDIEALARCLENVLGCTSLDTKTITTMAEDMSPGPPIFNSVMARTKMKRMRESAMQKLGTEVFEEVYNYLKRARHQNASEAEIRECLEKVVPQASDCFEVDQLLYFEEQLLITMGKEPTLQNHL
Serine/threonine-protein kinase PLK3 (Homo sapiens), sequence (Q9H4B4 whole entry, looked up): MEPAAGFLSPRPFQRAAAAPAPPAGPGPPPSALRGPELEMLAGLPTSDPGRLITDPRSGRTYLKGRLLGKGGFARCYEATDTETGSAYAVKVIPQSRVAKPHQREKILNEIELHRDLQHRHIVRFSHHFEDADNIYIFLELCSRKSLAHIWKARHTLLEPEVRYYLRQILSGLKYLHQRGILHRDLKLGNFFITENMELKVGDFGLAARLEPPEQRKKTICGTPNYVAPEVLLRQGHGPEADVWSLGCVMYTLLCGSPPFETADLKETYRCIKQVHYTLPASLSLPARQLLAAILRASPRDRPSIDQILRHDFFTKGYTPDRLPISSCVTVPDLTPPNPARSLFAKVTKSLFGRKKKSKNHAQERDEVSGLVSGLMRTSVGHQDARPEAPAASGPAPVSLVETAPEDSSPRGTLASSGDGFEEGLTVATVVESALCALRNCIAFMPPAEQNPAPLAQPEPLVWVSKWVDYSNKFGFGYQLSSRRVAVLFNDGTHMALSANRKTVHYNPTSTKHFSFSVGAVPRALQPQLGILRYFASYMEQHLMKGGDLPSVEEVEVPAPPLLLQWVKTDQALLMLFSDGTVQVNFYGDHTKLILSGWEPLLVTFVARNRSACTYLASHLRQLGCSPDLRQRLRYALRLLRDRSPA
cAMP-dependent protein kinase catalytic subunit PRKX (Homo sapiens), sequence (P51817 whole entry): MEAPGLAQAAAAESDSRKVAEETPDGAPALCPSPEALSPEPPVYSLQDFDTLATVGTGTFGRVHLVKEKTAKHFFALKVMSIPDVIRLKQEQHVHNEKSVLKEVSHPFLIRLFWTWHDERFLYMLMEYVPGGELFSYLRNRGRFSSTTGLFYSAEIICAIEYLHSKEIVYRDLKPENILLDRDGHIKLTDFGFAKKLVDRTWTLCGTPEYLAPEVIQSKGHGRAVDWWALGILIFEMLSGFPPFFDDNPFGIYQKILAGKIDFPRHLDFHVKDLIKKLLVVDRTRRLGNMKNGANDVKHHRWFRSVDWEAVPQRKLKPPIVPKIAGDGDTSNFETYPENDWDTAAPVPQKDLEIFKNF
Tyrosine-protein kinase HCK (Homo sapiens), sequence (P08631 2-526 limits assumed): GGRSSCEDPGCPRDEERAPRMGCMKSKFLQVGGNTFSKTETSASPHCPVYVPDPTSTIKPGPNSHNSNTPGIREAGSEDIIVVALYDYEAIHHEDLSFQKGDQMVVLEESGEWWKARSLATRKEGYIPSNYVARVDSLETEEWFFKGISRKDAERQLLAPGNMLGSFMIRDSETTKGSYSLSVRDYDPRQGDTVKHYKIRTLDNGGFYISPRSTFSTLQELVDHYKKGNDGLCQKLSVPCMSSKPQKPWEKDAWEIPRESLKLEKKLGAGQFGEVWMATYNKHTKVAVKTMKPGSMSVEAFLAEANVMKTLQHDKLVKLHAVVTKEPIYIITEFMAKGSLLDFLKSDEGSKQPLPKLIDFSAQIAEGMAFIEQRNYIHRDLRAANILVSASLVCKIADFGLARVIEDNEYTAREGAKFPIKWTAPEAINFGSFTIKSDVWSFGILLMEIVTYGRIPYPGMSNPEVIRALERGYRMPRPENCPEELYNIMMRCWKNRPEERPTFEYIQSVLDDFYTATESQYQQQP
Serine/threonine-protein kinase PAK 3 (Homo sapiens), sequence (O75914 whole entry, looked up): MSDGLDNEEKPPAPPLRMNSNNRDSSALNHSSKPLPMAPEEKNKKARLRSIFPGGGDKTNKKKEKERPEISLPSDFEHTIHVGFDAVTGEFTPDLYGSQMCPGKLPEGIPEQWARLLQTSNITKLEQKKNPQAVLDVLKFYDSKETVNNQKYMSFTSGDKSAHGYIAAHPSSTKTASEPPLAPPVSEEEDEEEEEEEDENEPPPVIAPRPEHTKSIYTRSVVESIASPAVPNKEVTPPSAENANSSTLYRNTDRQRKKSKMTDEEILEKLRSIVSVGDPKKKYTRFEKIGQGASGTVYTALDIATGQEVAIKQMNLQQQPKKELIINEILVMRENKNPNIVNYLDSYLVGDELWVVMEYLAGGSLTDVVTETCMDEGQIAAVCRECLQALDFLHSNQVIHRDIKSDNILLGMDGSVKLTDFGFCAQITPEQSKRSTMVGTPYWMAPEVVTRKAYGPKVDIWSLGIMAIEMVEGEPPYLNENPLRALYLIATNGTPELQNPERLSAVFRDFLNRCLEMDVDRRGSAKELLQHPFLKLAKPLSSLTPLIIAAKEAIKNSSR
Tyrosine-protein kinase JAK3, sequence (P52333 whole entry): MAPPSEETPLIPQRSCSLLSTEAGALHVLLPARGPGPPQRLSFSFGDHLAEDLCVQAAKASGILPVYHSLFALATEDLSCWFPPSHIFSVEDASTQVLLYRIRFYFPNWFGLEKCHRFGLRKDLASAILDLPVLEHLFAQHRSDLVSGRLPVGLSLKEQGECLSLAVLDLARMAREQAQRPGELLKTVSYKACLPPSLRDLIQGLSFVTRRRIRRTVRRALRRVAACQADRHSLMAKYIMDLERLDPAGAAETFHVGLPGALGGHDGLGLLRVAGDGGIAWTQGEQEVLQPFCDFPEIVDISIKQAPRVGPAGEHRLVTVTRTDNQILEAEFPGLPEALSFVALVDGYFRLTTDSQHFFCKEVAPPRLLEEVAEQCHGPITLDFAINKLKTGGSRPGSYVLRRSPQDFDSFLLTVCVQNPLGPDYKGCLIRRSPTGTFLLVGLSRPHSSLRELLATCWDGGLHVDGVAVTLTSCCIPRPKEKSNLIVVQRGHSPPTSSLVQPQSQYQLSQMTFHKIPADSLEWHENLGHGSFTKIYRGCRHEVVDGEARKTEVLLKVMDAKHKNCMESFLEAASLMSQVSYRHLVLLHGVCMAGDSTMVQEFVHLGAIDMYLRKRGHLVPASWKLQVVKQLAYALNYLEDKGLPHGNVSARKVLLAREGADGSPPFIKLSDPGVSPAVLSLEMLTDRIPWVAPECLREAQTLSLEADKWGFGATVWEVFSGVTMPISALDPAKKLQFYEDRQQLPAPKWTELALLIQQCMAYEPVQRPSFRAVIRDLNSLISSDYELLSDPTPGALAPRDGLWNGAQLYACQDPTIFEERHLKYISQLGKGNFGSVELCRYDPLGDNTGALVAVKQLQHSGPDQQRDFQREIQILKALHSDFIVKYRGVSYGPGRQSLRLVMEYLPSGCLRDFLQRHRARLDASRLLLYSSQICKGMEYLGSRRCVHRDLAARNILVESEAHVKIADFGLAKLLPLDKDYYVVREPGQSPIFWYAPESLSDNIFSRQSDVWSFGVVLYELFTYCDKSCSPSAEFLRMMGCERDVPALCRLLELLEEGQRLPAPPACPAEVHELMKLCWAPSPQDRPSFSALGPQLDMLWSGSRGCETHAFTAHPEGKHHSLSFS
Casein kinase I isoform gamma-3 (Homo sapiens), sequence (Q9Y6M4 whole entry, looked up, the tested form may be a part, canonical isoform): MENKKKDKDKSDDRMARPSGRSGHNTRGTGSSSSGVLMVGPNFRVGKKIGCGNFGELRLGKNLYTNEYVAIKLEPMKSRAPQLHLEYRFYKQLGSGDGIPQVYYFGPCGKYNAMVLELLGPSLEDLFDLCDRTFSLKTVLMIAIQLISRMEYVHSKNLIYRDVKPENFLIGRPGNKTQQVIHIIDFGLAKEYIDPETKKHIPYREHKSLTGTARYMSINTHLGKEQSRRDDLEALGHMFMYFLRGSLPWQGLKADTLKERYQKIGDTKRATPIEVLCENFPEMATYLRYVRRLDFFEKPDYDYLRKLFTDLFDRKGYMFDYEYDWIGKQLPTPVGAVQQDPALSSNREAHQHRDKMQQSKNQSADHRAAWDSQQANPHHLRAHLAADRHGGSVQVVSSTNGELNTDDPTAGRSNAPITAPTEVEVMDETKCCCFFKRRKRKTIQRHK

SMILES: CN1CCN(c2ccc(OC(F)(F)F)c(Nc3ncc4c(n3)-c3c(c(C(N)=O)nn3CCO)CC4)c2)CC1 [ONVANSERTIB]
- pIC50 [1]: < 5.00
- pIC50 [2]: < 5.00
- pIC50 [3]: < 5.00
- inhibition [4]: 40.2%
- Activity [5]: 114%
- Activity [6]: 96%
- Activity [7]: 156%
- Activity [8]: 114%
- Activity [9]: 90%
- Activity [10]: 96%
- Activity [11]: 118%
- Activity [12]: 198%
- Activity [13]: 90%
- pIC50 (SAOS-2): 7.35
- pIC50 (U2OS [14]): 6.55
- pIC50 (U-87 MG): 6.00
- pIC50 (MDA-MB-436): 7.03
- pIC50 (NCI-H526): 7.51
- pIC50 (A2780): 7.40
- pIC50 [15]: 7.32
- pIC50 (PC-3): 6.82
- pIC50 (PANC-1): 6.74
- pIC50 [16]: 7.66
- pIC50 (UACC-62): 6.99
- pIC50 (RO82-W-1): 6.08
- pIC50 (SUD4): 7.25
- Vd [17]: 1.7 L/kg
- Vd [18]: 2.9 L/kg
- AUC [19]: 8.6 µM·h
- Tmax [20]: 3 h
- Activity (U2OS [21]): Tde
